In data set [1] the test system is Schistosoma mansoni. Briefly: Antischistosomal activity against Schistosoma mansoni assessed as induction of parasite mortality after 48 hrs. The format is functional. Further details: concentration or dose not given beside the values. Summed up:
(§1)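 Cultured ex vivo worms were exposed to 10 μM compound. Worm effects were scored by visual examination at time points over a 72 h time-course.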

The subject of data set [2] is Schistosoma mansoni. As to the kind of experiment: Antischistosomal activity against Schistosoma mansoni assessed as induction of parasite mortality after 24 hrs. The data set is classed as functional. Also on record: concentration or dose not given beside the values. In a few lines:
as §1

In data set [3] the test system is Schistosoma mansoni. Briefly: Antischistosomal activity against Schistosoma mansoni assessed as parasite killing after 4 hrs. The data set is classed as functional. In a few lines: as §1
The subject of data set [4] is Schistosoma mansoni. Briefly: Antischistosomal activity against Schistosoma mansoni assessed as induction of parasite mortality after 16 hrs. The data set is classed as functional. Further details: concentration or dose not given beside the values. In a few lines:
as §1

The subject of data set [5] is Schistosoma mansoni. As to the kind of experiment: Antischistosomal activity against Schistosoma mansoni assessed as induction of parasite mortality after 72 hrs. The format is functional. Also on record: concentration or dose not given beside the values. In a few lines: as §1
Data set [6] deals with Schistosoma mansoni. As to the kind of experiment: Antischistosomal activity against Schistosoma mansoni assessed as parasite killing after 2 hrs. The data set is classed as functional, organism-based. Summed up:
as §1

Data set [7] addresses T1, Glutathione reductase, mitochondrial (Homo sapiens, UniProt P00390).
T1 sequence (P00390 whole entry): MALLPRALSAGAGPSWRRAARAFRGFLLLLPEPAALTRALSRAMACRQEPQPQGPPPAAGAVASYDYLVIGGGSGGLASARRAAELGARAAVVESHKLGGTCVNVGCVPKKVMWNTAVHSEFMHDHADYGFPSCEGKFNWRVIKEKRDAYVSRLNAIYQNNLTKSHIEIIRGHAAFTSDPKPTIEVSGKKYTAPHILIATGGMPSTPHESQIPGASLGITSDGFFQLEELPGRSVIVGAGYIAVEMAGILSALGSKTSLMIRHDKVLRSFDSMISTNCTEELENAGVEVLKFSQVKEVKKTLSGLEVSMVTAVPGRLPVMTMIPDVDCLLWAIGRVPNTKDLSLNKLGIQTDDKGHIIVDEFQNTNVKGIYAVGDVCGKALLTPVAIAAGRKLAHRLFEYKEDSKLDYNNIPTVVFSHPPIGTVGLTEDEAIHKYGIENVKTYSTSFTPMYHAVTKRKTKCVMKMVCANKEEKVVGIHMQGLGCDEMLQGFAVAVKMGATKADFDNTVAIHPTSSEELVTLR
Briefly: Inhibition of human recombinant GR after 15 mins in presence of NADPH.

The subject of data set [8] is Schistosoma mansoni. As to the kind of experiment: Antischistosomal activity against Schistosoma mansoni assessed as induction of parasite mortality after 8 hrs. The format is functional. Also on record: concentration or dose not given beside the values. In a few lines: as §1
Data set [9] is described as follows: Induction of nitric oxide release at 10 uM in presence of cysteine. The data set is classed as physicochemical.
Data set [10] is described as follows: Induction of nitric oxide release at 10 uM in presence of Schistosoma mansoni recombinant TGR. The data set is classed as functional.
In data set [11] the target is T2, Thioredoxin reductase 1, cytoplasmic (Rattus norvegicus, UniProt O89049).
T2 sequence (O89049 whole entry): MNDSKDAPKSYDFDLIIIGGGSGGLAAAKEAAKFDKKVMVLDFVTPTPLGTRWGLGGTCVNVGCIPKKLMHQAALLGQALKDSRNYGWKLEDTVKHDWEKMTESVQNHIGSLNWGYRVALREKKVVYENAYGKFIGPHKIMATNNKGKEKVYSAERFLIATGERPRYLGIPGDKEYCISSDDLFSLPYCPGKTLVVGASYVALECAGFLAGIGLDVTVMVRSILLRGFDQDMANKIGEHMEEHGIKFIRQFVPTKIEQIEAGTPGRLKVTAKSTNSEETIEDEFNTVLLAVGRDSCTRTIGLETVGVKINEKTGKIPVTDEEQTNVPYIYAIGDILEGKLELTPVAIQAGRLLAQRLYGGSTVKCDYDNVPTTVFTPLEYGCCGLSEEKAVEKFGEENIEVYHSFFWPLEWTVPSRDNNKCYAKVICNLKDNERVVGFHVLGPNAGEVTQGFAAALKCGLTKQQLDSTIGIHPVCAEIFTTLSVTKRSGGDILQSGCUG
Briefly: Inhibition of rat recombinant TrxR1 after 10 mins.

Data set [12] can be described thus: Induction of nitric oxide release at 10 uM in presence of Schistosoma mansoni recombinant TGR and NADPH. The data set is classed as functional.
A short description of data set [13]: Reactivity with cysteine at 0.1 mM in 0.1M phosphate buffer assessed as amount of compound unreacted by HPLC.
The target in data set [14] is T3, Thioredoxin glutathione reductase (Schistosoma mansoni, UniProt Q962Y6).
T3 sequence (Q962Y6 whole entry): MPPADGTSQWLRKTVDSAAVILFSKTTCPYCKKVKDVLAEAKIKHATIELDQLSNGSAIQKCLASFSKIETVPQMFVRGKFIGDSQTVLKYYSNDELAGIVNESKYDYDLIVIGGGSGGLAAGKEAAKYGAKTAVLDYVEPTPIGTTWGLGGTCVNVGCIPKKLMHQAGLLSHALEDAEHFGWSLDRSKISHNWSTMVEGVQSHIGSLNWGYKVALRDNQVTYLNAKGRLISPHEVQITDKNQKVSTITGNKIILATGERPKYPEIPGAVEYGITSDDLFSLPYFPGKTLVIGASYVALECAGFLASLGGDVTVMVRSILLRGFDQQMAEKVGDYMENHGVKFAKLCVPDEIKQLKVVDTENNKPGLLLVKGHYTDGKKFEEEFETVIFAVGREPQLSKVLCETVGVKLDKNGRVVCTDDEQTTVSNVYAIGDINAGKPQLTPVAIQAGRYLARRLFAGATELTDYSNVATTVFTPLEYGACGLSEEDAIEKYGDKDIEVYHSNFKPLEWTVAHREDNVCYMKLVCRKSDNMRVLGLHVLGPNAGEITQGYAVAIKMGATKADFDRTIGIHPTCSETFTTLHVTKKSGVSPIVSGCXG
Briefly: Inhibition of Schistosoma mansoni TGR.

pIC50: −log10 of the molar value. Activity calls are given as the source filed them. No cut-off for these calls is given here.

As for `COc1ccccc1-c1no[n+]([O-])c1C#N`, the Activity is reported as 50% in the data set with Schistosoma mansoni [1], 40% in the data set with Schistosoma mansoni [2], 11% in the data set with Schistosoma mansoni [4] and 60% in the data set on Schistosoma mansoni [5]. The result in the data set on Schistosoma mansoni [3] and in the data set on Schistosoma mansoni [6] was inactive.

With `COc1cccc(-c2no[n+]([O-])c2C#N)c1`, the pIC50 is under 4.30 in data set [7] and under 3.40 in [11]. For the same molecule, the outcome with Schistosoma mansoni [8], in the data set with Schistosoma mansoni [3], in the data set with Schistosoma mansoni [4] and in the data set with Schistosoma mansoni [6] was inactive. For the same molecule, the Activity in data set [9] was 52%; in the data set on Schistosoma mansoni [1], 12%; with Schistosoma mansoni [2], 7%; in data set [10] it was 2%; in data set [12] it was 9%; with Schistosoma mansoni [5], 20%.

On to `N#Cc1no[n+]([O-])c1-c1ccccc1`, for which the Activity was 10% in data set [9], under 1% in [10] and 5% in data set [12]. In addition, the result in [13] was Active.

With `N#Cc1nonc1-c1ccccc1`, the Activity was 7% in data set [9], under 1% in data set [10] and 3% in data set [12].

Consider `O=C(O)c1c(-c2ccccc2)no[n+]1[O-]`, for which the pIC50 in [7] was under 4.30; in data set [14], 6.20; in [11], under 3.40. In addition, the outcome with Schistosoma mansoni [8], with Schistosoma mansoni [1], in the data set with Schistosoma mansoni [2], in the data set with Schistosoma mansoni [3], with Schistosoma mansoni [4] and in the data set on Schistosoma mansoni [5] was inactive. Further, the result in the data set with Schistosoma mansoni [6] was inactive. Further, the Activity turned out to be 10% in data set [9], 2% in data set [10] and 7% in data set [12].

On to `N#Cc1c(-c2ccco2)no[n+]1[O-]`, for which the pIC50 is under 4.30 in data set [7], 5.55 in data set [14] and 3.46 in [11]. In addition, the Activity in the data set on Schistosoma mansoni [8] is 10%; in [9] it was 60%; in the data set with Schistosoma mansoni [1], 100%; with Schistosoma mansoni [2] it was 70%; in the data set on Schistosoma mansoni [4], 40%; in data set [10] it was 2%. The Activity in data set [12] is 16%; with Schistosoma mansoni [5], 100%. In addition, the result in the data set with Schistosoma mansoni [3] and with Schistosoma mansoni [6] was inactive.

Turning to `N#Cc1c(-c2cccc(C(F)(F)F)c2)no[n+]1[O-]`, the pIC50 in data set [7] is under 4.30; in data set [11] it was 3.60. The Activity is 7% in the data set on Schistosoma mansoni [8]; 78% in [9]; 100% in the data set with Schistosoma mansoni [1]; 54% with Schistosoma mansoni [2]; 25% in the data set on Schistosoma mansoni [4]; 2% in data set [10]. Further, the Activity came to 20% in [12] and 100% with Schistosoma mansoni [5]. For the same molecule, the outcome in the data set with Schistosoma mansoni [3] and in the data set with Schistosoma mansoni [6] was inactive.

In the case of `N#Cc1c(-c2ccc(F)cc2)no[n+]1[O-]`, the figures for the pIC50 in data set [7] and in data set [11] were under 4.30 and 3.52, respectively. For the same molecule, the Activity in the data set on Schistosoma mansoni [8] is 5%; in [9], 50%; with Schistosoma mansoni [1] it was 100%; in the data set with Schistosoma mansoni [2], 72%; in the data set with Schistosoma mansoni [4] it was 15%; in data set [10] it was under 1%. Besides, the Activity in [12] was found to be 13%; in the data set with Schistosoma mansoni [5] it was 100%. In addition, the result in the data set with Schistosoma mansoni [3] and in the data set with Schistosoma mansoni [6] was inactive.

With `Cc1ccc(-c2no[n+]([O-])c2C#N)cc1`, the pIC50 in [7] was under 4.30; in data set [11] it was under 3.40. For the same molecule, the outcome in the data set on Schistosoma mansoni [8], with Schistosoma mansoni [3] and in the data set on Schistosoma mansoni [6] was inactive. Also, the Activity in data set [9] stood at 58%; with Schistosoma mansoni [1] it was 55%; with Schistosoma mansoni [2], 50%; with Schistosoma mansoni [4], 15%; in data set [10], 1%; in data set [12], 15%. For the same molecule, the Activity in the data set with Schistosoma mansoni [5] was 70%.

In the case of `N#Cc1c(-c2cccc(O)c2)no[n+]1[O-]`, the outcome in the data set on Schistosoma mansoni [1], with Schistosoma mansoni [2], in the data set with Schistosoma mansoni [3], in the data set on Schistosoma mansoni [4], with Schistosoma mansoni [5] and in the data set with Schistosoma mansoni [6] was inactive.

With `N#Cc1c(-c2ccc(C(F)(F)F)cc2)no[n+]1[O-]`, the pIC50 in data set [7] was 4.34; in [11], over 4.90. Besides, the Activity with Schistosoma mansoni [8] came to 12%; in [9], 80%; with Schistosoma mansoni [1] it was 80%; in the data set with Schistosoma mansoni [2] it was 64%; in the data set with Schistosoma mansoni [4], 20%; in data set [10] it was 2%. Further, the Activity in [12] was found to be 22%; in the data set on Schistosoma mansoni [5] it was 100%. Further, the result with Schistosoma mansoni [3] and in the data set on Schistosoma mansoni [6] was inactive.

As to `COc1ccc(-c2no[n+]([O-])c2C#N)cc1`, the pIC50 in data set [7] was under 4.30; in [11], under 3.40. Besides, the result in the data set on Schistosoma mansoni [8], in the data set on Schistosoma mansoni [3] and with Schistosoma mansoni [6] was inactive. Besides, the Activity in data set [9] worked out at 55%; with Schistosoma mansoni [1], 60%; in the data set on Schistosoma mansoni [2] it was 29%; in the data set on Schistosoma mansoni [4], 10%; in data set [10], 2%; in data set [12] it was 10%. The Activity in the data set with Schistosoma mansoni [5] is 100%.

Take `[O-][n+]1onc(-c2ccccc2)c1CO`: the figures for the pIC50 in data set [7] and in [11] were under 4.30 and under 3.40, respectively.

As for `N#Cc1c(-c2cccc(Br)c2)no[n+]1[O-]`, the pIC50 in data set [7] is under 4.30; in [11], 3.82. Further, the Activity in the data set on Schistosoma mansoni [8] is 20%; in data set [9] it was 70%; in the data set with Schistosoma mansoni [1] it was 100%; in the data set with Schistosoma mansoni [2], 100%; with Schistosoma mansoni [4] it was 39%; in data set [10] it was 2%. Moreover, the Activity in data set [12] came out at 19%; with Schistosoma mansoni [5], 100%. For the same molecule, the outcome with Schistosoma mansoni [3] and in the data set on Schistosoma mansoni [6] was inactive.

Turning to `NC(=O)c1c(-c2ccccc2)no[n+]1[O-]`, the pIC50 in data set [7] is under 4.30; in [14] it was 4.75; in data set [11], under 3.40. The Activity was 12% in the data set with Schistosoma mansoni [8]; 100% in the data set with Schistosoma mansoni [1]; 60% in the data set with Schistosoma mansoni [2]; 27% in the data set with Schistosoma mansoni [4]; 100% with Schistosoma mansoni [5]. Moreover, the outcome with Schistosoma mansoni [3] and with Schistosoma mansoni [6] was inactive.

Broadly, the pIC50 is the negative decadic logarithm of the IC50, by convention in mol/L.

Values taken from ChEMBL document CHEMBL1155233, “Structure mechanism insights and the role of nitric oxide donation guide the development of oxadiazole-2-oxides as therapeutic agents against schistosomiasis” (J Med Chem, 2009).
